Values after ≈ are worked out from the molar mass of the structure shown.
Assays:
[1] = Antitumor activity against mouse HM1 cells xenografted in B6C3F1 mouse assessed as inhibition of lung metastasis at 1 mg/kg, iv administered biweekly starting on day 1 post tumor xenografting measured on day 35 post tumor xenografting; type: functional; settings: in the assay text read “starting on day 11 post” for “starting on day 1 post”
How it was run: (§1)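 HM-1 ovarian cancer cells injected subcutaneously into B6C3F1 mice on day 0. Primary tumor surgically removed under isoflurane on day 10. Compound given intravenously twice weekly from day 11. Lung metastases counted on day 35 and expressed as % inhibition. Six mice per group, mean ± SD. Significance versus vehicle by Wilcoxon test.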

Toll-like receptor 7 [2] = target: T1, Toll-like receptor 7 (Mus musculus, UniProt P58681); assay: Agonist activity at mouse TLR7
T1 sequence (P58681 whole entry): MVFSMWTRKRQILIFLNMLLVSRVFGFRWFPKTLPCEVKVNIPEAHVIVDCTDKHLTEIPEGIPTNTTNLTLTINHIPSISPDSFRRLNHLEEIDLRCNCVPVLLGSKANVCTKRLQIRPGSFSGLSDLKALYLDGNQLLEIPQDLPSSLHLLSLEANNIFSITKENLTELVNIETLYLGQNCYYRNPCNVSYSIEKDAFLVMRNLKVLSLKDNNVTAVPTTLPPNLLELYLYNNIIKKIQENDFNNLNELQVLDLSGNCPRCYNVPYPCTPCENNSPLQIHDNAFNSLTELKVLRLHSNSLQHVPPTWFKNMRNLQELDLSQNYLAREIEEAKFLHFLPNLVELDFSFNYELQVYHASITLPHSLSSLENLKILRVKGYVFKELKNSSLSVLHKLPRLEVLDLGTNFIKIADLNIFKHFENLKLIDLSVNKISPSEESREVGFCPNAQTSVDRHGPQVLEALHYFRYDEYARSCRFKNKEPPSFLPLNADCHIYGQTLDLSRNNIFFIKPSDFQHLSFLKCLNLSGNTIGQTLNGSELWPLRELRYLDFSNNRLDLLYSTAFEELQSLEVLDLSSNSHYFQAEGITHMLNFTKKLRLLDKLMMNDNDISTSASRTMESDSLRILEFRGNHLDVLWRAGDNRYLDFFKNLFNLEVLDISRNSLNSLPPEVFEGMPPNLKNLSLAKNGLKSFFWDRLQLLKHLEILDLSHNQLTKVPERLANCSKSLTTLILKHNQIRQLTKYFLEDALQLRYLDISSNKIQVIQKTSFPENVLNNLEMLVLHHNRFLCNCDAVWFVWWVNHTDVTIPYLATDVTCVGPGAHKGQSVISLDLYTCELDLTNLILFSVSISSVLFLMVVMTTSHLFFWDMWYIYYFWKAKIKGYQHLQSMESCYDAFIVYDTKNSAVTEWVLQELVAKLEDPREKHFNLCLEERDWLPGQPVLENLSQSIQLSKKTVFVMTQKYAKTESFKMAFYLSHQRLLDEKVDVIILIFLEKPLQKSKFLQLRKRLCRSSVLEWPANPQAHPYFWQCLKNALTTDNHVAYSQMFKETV

Toll-like receptor 7 [3] = target: T2, Toll-like receptor 7 (Homo sapiens, UniProt Q9NYK1); assay: Agonist activity at human TLR7 expressed in HEK293 cells by NFkappaB SEAP reporter gene assay; type: cell-based
T2 sequence (Q9NYK1 whole entry): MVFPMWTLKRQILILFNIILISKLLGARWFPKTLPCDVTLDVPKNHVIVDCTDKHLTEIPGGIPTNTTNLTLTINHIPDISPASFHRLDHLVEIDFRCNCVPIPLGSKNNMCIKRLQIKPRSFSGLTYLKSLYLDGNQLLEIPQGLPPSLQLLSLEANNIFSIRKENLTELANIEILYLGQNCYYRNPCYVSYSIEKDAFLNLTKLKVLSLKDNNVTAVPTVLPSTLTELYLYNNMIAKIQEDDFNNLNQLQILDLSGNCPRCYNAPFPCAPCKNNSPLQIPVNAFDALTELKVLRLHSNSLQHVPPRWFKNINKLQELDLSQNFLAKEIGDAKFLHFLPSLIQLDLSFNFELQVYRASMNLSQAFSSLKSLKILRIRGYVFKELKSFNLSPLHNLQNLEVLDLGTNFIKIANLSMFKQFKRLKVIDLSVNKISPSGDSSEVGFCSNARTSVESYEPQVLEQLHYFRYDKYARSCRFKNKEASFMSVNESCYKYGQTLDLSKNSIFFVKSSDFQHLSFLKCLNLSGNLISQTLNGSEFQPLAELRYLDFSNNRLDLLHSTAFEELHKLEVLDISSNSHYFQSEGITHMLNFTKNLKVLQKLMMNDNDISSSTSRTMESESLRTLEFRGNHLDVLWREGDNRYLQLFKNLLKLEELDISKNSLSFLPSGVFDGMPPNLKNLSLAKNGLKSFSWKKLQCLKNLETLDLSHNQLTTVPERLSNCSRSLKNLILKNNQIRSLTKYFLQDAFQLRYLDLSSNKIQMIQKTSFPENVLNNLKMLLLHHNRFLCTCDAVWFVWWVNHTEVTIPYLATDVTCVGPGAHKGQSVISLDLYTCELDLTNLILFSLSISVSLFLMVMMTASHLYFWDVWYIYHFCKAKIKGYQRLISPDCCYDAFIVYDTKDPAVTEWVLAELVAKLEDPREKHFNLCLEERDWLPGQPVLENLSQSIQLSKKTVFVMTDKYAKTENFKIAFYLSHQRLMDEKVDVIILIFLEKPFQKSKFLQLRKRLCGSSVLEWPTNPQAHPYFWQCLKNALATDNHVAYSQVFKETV
How it was run: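 HEK293 cells stably transfected with human TLR7 plus an NF-κB-driven SEAP reporter. EC50 taken from reporter read-out, given as the mean of two independent experiments.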

Mus musculus [4] = assay: Increase in IFN level in Balb/c mouse plasma at 10 mg/kg, iv measured after 6 hrs post dose by L929 cells and VSV based bioassay; type: functional
How it was run: (§2)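 Female Balb/c mice were given a single intravenous dose of test compound. Plasma interferon was sampled 6 h post dose and quantified by a bioassay using L929 cells challenged with vesicular stomatitis virus, with values reported in IU/mL.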

[5] = Antitumor activity against mouse HM1 cells xenografted in B6C3F1 mouse assessed as inhibition of lung metastasis at 10 mg/kg, iv administered biweekly starting on day 1 post tumor xenografting measured on day 35 post tumor xenografting; type: functional; settings: in the assay text read “starting on day 11 post” for “starting on day 1 post”; how it was run: as §1
[6] = Aqueous solubility in pH 7.4 buffer; type: physicochemical
How it was run: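 Solubility measured in pH 7.4 buffer.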

[7] = target: T3, Toll-like receptor 7 (Homo sapiens) (UniProt Q9NYK1); assay: Potency index, ratio of EC50 of 852A to EC50 of test compound for human TLR7 expressed in HEK293 cells by NFkappaB SEAP reporter gene assay; type: cell-based
T3 sequence (whole entry): T2 sequence (Q9NYK1 whole entry)

Mus musculus [8] = assay: Increase in IFN level in Balb/c mouse plasma at 1 mg/kg, iv measured after 6 hrs post dose by L929 cells and VSV based bioassay; type: functional; how it was run: as §2
[9] = Volume of distribution at steady state in Balb/c mouse at 1 mg/kg, iv; type: ADME, organism-based; design: dose 1 mg/kg, route intravenous; settings: in vivo, read-out: Vdss
How it was run: (§3)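 Female Balb/c mice dosed intravenously at 1 mg/kg. Vdss and T1/2 calculated from this PK study.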

[10] = Half life in Balb/c mouse at 1 mg/kg, iv; type: ADME, organism-based; design: dose 1 mg/kg, route intravenous; settings: in vivo; how it was run: as §3
[11] = Antitumor activity against mouse HM1 cells xenografted in B6C3F1 mouse assessed as inhibition of lung metastasis at 1 mg/kg, iv administered biweekly starting on day 11 post tumor xenografting measured on day 35 post tumor xenografting
[12] = Antitumor activity against mouse HM1 cells xenografted in B6C3F1 mouse assessed as inhibition of lung metastasis at 0.1 mg/kg, iv administered biweekly starting on day 1 post tumor xenografting measured on day 35 post tumor xenografting; type: functional; settings: in the assay text read “starting on day 11 post” for “starting on day 1 post”; how it was run: as §1
[13] = Potency index, ratio of antitumor activity of 852A to test compound against mouse HM1 cells xenografted in B6C3F1 mouse; type: functional

SMILES	EC50 (Toll-like receptor 7 [3])	solubility [6]	other results
CCc1nc2c(N)nc3ccccc3c2n1CCCCNS(C)(=O)=O [CPG-52852]	2660 nM	–	inhibition in vivo at 1 mg/kg [1]: 6%; EC50 (Toll-like receptor 7 [2]): 6220 nM; Activity (Mus musculus [4]): 19 IU/ml; inhibition in vivo at 10 mg/kg [5]: 55%
CCCCNc1nc(N)c2[nH]c(=O)n(Cc3cccc(CN4CCN(C)CC4)c3)c2n1	130 nM	–	–
CCCCNc1nc(N)c2[nH]c(=O)n(Cc3ccc(CN4CCOCC4)cc3)c2n1	58 nM	8 µg/mL (≈ 19.4 µM)	–
CCCCNc1nc(N)c2[nH]c(=O)n(Cc3ccc(N4CCNCC4)nc3)c2n1	48.5 nM	63 µg/mL (≈ 158 µM)	–
CCCCNc1nc(N)c2[nH]c(=O)n(Cc3ccc(OCCNC)nc3)c2n1	166 nM	–	–
CCCCNc1nc(N)c2nc(O)n(Cc3ccc(C)cc3)c2n1	166 nM	< 1 µg/mL	–
CCCCNc1nc(N)c2[nH]c(=O)n(Cc3ccc(N4CCC(N(C)C)CC4)nc3)c2n1	9.4 nM	71 µg/mL (≈ 162 µM)	–
CCCCNc1nc(N)c2[nH]c(=O)n(Cc3ccc(CN4CCN(C)CC4)cc3)c2n1	7 nM	108 µg/mL (≈ 254 µM)	–
CCCCNc1nc(N)c2nc(O)n(Cc3ccc(OC)nc3)c2n1	28.1 nM	< 1 µg/mL	–
CCCCNc1nc(N)c2[nH]c(=O)n(Cc3ccc(CN4CCCCC4)cc3)c2n1	7.6 nM	19 µg/mL (≈ 46.4 µM)	–
CCCCNc1nc(N)c2[nH]c(=O)n(Cc3ccc(OCCCN(C)C)nc3)c2n1	–	288 µg/mL (≈ 695 µM)	–
CCCCNc1nc(N)c2[nH]c(=O)n(Cc3ccc(N4CCC(N(C)C)C4)nc3)c2n1 (configuration not stated)	7.4 nM	53 µg/mL (≈ 125 µM)	–
CCCCNc1nc(N)c2[nH]c(=O)n(Cc3ccc(CN(C)C)cc3)c2n1	9.3 nM	98 µg/mL (≈ 265 µM)	–
CCCCNc1nc(N)c2nc(O)n(Cc3ccc(C)nc3)c2n1	32 nM	< 1 µg/mL	–
CCCCNc1nc(N)c2[nH]c(=O)n(Cc3ccc(OCCN4CCOCC4)nc3)c2n1	50.2 nM	34 µg/mL (≈ 76.8 µM)	–
CCCCNc1nc(N)c2[nH]c(=O)n(Cc3ccc(OCCN(C)C)nc3)c2n1	7.2 nM	372 µg/mL (≈ 929 µM)	Ratio EC50 [7]: 370; Activity (Mus musculus [8]): 840 IU/ml; EC50 (Toll-like receptor 7 [2]): 4.6 nM; Vd [9]: 6.6 L/kg; half-life [10]: 1.3 h; inhibition in vivo at 1 mg/kg [11]: 100%; inhibition in vivo at 0.1 mg/kg [12]: 78%; Ratio [13]: >100
CCCCNc1nc(N)c2[nH]c(=O)n(Cc3ccc(N(C)CCCN(C)C)nc3)c2n1	72.8 nM	725 µg/mL (≈ 1700 µM)	–
CCCCNc1nc(N)c2[nH]c(=O)n(Cc3ccc(N4CCN(C)CC4)nc3)c2n1	5.4 nM	7 µg/mL (≈ 17 µM)	–
CCCCNc1nc(N)c2[nH]c(=O)n(Cc3ccc(OCCCCN(C)C)nc3)c2n1	15.2 nM	350 µg/mL (≈ 817 µM)	–
CCCCNc1nc(N)c2[nH]c(=O)n(Cc3cccc(CN4CCCCC4)c3)c2n1	30.1 nM	–	–
